Consider ten molecules from ChEMBL document CHEMBL1135955, “Substituted benzocyloheptenes as potent and selective alpha(v) integrin antagonists” (Bioorg Med Chem Lett, 2002).

The target in one series is Integrin alpha-V/beta-5 (Homo sapiens, UniProt P06756+P18084). Kind of series: Displacement of vitronectin from human integrin alphaV-beta5. The format is protein-complex assay. The procedure, abridged: (§1)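 Purified-receptor ligand-binding assay on human integrins αvβ3 and αvβ5 (vitronectin displacement) and αIIbβ3 (receptor from platelets). Bound ligand was detected indirectly by colorimetric reading after adding an anti-biotin antibody coupled to alkaline phosphatase. IC50 came from sigmoid variable-slope fits of dose–response data from at least two experiments per compound.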
Sequence of Integrin alpha-V/beta-5 (P06756 31-889 limits assumed): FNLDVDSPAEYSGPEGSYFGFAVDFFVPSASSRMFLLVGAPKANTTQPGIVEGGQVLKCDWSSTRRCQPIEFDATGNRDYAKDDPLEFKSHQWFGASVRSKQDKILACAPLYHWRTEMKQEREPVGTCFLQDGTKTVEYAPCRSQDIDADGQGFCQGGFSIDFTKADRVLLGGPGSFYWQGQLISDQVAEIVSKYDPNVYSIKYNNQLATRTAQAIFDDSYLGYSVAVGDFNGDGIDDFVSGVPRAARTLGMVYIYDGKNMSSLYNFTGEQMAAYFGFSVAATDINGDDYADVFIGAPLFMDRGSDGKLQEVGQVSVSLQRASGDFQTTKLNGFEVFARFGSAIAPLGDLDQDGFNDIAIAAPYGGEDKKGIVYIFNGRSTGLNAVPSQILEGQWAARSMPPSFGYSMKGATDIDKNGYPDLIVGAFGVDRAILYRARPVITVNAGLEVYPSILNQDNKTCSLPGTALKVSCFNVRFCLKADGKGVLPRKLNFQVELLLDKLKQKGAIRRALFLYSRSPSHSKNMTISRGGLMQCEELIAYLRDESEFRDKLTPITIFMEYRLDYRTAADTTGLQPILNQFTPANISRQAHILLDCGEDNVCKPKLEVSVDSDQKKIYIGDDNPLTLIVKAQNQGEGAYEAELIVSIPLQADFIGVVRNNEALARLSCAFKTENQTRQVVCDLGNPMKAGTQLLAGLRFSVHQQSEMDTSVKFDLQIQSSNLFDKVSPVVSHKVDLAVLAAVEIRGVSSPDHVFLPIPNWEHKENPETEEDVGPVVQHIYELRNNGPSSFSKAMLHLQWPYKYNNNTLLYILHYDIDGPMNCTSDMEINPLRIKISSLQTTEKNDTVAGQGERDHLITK
Sequence of Integrin alpha-V/beta-5 (P06756 891-1048 limits assumed): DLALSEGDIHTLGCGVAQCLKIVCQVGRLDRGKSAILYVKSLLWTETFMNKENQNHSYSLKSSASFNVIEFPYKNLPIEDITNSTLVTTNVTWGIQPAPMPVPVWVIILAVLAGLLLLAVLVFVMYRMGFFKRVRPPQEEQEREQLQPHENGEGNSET
Sequence of Integrin alpha-V/beta-5 (P18084 24-799 limits assumed): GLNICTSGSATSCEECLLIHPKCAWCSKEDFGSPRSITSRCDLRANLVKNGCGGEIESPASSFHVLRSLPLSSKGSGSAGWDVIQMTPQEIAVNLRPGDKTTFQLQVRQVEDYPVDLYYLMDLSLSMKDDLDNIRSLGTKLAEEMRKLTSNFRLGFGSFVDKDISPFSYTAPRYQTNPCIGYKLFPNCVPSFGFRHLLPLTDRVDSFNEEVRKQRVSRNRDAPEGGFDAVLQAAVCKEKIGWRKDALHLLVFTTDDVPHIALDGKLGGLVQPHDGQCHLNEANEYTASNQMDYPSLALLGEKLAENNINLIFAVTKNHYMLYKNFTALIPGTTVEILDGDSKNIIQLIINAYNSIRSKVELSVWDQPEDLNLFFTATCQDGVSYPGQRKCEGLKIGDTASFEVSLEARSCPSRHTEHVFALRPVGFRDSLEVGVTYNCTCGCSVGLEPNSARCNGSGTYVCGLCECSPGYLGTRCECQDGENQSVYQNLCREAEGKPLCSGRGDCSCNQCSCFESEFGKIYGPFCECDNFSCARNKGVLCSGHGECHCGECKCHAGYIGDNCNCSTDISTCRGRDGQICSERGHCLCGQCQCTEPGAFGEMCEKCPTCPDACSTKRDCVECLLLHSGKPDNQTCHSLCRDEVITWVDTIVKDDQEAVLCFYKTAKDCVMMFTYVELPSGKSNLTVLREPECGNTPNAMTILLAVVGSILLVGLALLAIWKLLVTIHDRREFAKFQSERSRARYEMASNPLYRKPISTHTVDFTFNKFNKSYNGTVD

Series [1] concerns the target Integrin alpha-IIb/beta-3 (Homo sapiens, UniProt P05106+P08514). Put plainly: Displacement of fibrinogen from Human integrin alphaIIb-beta3. The format is protein-complex assay. The procedure, abridged:
as §1

Another series deals with Integrin alpha-V/beta-3 (Homo sapiens, UniProt P05106+P06756). Kind of series: Displacement of vitronectin from Human integrin alphaV-beta3. The format is protein-complex assay. The procedure, abridged: as §1
Sequence of Integrin alpha-V/beta-3 (P05106 27-788 limits assumed): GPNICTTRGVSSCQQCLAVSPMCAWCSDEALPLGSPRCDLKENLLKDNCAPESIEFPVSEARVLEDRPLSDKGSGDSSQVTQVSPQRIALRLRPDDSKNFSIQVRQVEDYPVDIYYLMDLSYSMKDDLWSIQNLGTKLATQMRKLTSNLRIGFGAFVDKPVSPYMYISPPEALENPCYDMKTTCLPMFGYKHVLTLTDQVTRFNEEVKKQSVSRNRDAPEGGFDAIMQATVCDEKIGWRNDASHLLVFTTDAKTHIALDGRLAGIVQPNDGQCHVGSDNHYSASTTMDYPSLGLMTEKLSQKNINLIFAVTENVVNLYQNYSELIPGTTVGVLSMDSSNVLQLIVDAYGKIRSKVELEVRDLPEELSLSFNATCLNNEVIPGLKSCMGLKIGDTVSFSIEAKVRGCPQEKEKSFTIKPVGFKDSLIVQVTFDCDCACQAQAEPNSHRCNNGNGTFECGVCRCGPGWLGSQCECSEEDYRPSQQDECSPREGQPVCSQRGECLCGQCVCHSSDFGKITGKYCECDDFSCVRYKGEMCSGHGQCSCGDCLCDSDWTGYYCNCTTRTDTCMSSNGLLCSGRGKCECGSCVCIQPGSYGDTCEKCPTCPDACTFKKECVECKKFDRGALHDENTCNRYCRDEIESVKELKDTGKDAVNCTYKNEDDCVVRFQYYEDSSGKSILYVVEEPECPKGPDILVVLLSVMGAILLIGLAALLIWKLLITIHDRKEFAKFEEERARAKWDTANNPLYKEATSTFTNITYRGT
Sequence of Integrin alpha-V/beta-3 (P06756 31-889 limits assumed): as the sequence (P06756 31-889 limits assumed) above
Sequence of Integrin alpha-V/beta-3 (P06756 891-1048 limits assumed): as the sequence (P06756 891-1048 limits assumed) above
For the next series, the species on record is Homo sapiens. Put plainly: Oral absorption using Caco-2 cell monolayers. The format is ADME. The conditions noted are these: in vitro.
Another series relates to IGROV-1. Put plainly: Cellular adhesion inhibitory concentration with IGROV-1 cell line. The format is functional, cell-based. The conditions noted are these: Homo sapiens. The procedure, abridged: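 Human ovarian carcinoma IGROV-1 cells were preincubated with compound before adhesion. They were then washed, fixed and stained with crystal violet, and adhesion was quantified by image analysis. IC50 came from sigmoid variable-slope fits of dose–response sets from at least two experiments.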

Usually IC50 stands for the concentration at which inhibition is half-maximal. Lower therefore signals greater potency in that assay.

Sequence of Integrin alpha-IIb/beta-3 (P05106 27-788 limits assumed): as the sequence (P05106 27-788 limits assumed) above
Sequence of Integrin alpha-IIb/beta-3 (P08514 32-887 limits assumed): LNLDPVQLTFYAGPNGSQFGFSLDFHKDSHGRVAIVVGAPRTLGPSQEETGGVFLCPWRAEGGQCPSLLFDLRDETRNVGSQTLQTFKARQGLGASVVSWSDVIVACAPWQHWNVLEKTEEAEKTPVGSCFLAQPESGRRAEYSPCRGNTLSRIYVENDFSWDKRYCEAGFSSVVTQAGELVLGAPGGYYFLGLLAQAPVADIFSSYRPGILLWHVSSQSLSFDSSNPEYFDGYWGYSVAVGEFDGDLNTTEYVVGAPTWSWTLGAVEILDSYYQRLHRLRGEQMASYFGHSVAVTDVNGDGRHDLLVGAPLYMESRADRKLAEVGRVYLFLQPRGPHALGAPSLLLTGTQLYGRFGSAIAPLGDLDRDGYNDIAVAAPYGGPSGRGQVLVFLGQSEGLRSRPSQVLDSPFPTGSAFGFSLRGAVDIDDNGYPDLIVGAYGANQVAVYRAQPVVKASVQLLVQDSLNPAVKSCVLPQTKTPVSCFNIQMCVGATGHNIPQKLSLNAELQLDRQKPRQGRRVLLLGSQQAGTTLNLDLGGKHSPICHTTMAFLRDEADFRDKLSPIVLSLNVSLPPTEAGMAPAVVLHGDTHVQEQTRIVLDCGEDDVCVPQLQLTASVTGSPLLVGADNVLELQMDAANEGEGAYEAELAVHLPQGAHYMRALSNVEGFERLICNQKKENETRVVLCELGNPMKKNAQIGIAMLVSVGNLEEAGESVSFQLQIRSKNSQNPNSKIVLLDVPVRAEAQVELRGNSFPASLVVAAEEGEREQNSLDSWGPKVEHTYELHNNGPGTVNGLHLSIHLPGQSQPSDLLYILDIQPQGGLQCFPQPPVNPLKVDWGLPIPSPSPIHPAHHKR
Sequence of Integrin alpha-IIb/beta-3 (P08514 891-1039 limits assumed): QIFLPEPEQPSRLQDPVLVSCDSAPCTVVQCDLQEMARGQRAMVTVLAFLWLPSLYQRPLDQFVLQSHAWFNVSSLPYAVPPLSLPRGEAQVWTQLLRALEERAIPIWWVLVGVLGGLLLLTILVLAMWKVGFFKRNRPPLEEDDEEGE

As for `O=C(O)CC1CC(CNC(=O)CCCNC2=NCCCN2)=CCc2ccccc21` (stereo not given), the IC50 on Integrin alpha-V/beta-5 came to 0.1 nM; in series [1], 330 nM; at Integrin alpha-V/beta-3 it was 0.2 nM; with IGROV-1 it was 2.7 nM. The Absorption in the series listed under Homo sapiens is reported as less than 20%.
Regarding `O=C(O)CC1CC(CNC(=O)CCNCc2ccccn2)=CCc2ccccc21` (stereo not given), the 50% inhibitory concentration (IC50) stood at 119 nM on Integrin alpha-V/beta-5, 552 nM in series [1], 842 nM on Integrin alpha-V/beta-3 and 2700 nM with IGROV-1. This molecule came in with an Absorption in the series filed under Homo sapiens of 23%.
Consider `O=C(O)CC1CC(CNC(=O)CCNc2ccccn2)=CCc2ccccc21` (stereo not given), for which the concentration for half-maximal inhibition (IC50) worked out at 22 nM on Integrin alpha-V/beta-5, 1700 nM in series [1], 584 nM on Integrin alpha-V/beta-3 and 338 nM in the series on IGROV-1. In the series filed under Homo sapiens, this molecule returned an Absorption of 93%.
In the same order, the values of `O=C(O)CC1CC(CNC(=O)CCCCNc2ccccn2)=CCc2ccccc21` (stereo not given) are 0.9 nM, 1200 nM, 2.7 nM, 12 nM and 96%.
In the same order, the values of `O=C(O)CC1CC(CNC(=O)CCCc2ccc3c(n2)NCCC3)=CCc2ccccc21` (stereo not given) are 0.3 nM, 1490 nM, 0.3 nM, 6.9 nM and 92%.
As to `CN(CCCC(=O)NCC1=CCc2ccccc2C(CC(=O)O)C1)c1ccccn1` (stereo not given), the IC50 on Integrin alpha-V/beta-5 worked out at 40 nM; in series [1], 667 nM; at Integrin alpha-V/beta-3 it was 68 nM; with IGROV-1, 2030 nM. For the same molecule, in the series filed under Homo sapiens, the Absorption was determined as 94%.
In the same order, the values of `O=C(O)CC1CC(CNC(=O)CCCNc2nccs2)=CCc2ccccc21` (stereo not given) are 20 nM, greater than 10000 nM, 45 nM, 40 nM and 96%.
The matching figures for `O=C(O)CC1CC(CNC(=O)CCCNc2nc3ccccc3[nH]2)=CCc2ccccc21` (stereo not given): 0.5 nM, 1020 nM, 0.6 nM, 1.8 nM and less than 20%.
With `O=C(O)CC1CC(CNC(=O)CCCNc2ccccn2)=CCc2ccccc21` (stereo not given), the IC50 was 0.8 nM on Integrin alpha-V/beta-5, 4360 nM in series [1], 1.9 nM on Integrin alpha-V/beta-3 and 2 nM in the series with IGROV-1. The Absorption in the series listed under Homo sapiens stood at 95%.
The matching figures for `O=C(O)CC1CC(CNC(=O)CCCNC2=NCCN2)=CCc2ccccc21` (stereo not given): 0.2 nM, 110 nM, 0.3 nM, 18 nM and less than 20%.
